From paper PMC7686114 (Bioorganic chemistry, 2020) come the findings set out here.

In assay [1] the target is human recombinant PDE5 (Homo sapiens, UniProt O76074). Put plainly: PDE5 inhibition, IMAP fluorescence polarization assay. The assay is classed as biochemical. Particulars: for fold reduction in PDE5 inhibitory potency compared to compound 7: vs compound 7 (4-COOH, 4-chlorophenyl). A general note: Polarisation of emitted light reports the rotation of a fluorescent probe.
Assay [2] deals with T1, COX-2 (Ovis aries, UniProt P79208).
T1 sequence (P79208 17-603): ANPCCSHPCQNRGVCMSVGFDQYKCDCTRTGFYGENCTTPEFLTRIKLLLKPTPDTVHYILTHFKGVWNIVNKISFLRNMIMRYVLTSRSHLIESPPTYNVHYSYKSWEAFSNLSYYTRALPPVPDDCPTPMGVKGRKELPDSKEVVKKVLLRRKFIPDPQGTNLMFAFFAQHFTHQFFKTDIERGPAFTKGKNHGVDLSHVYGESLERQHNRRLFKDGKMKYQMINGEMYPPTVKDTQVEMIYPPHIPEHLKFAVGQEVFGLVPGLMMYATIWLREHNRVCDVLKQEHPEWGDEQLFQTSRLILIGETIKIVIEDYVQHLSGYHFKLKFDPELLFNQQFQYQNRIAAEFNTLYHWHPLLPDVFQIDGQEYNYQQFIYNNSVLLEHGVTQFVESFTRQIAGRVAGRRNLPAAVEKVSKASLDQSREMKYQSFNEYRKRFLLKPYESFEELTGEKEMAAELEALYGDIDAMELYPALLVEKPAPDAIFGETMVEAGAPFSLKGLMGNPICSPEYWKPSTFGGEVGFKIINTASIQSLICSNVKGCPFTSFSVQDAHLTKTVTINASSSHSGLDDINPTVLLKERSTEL
As to the kind of experiment: COX-2 colorimetric assay. The assay is classed as biochemical, ovine. A digest of the protocol: (§1)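 Ovine COX-1 or COX-2 was diluted with hemin in 0.1 M Tris-HCl, pH 8. Test compound or vehicle was preincubated with enzyme for 5 min at 25°C. Colorimetric substrate was added, then arachidonic acid, and the reaction ran 5 min more at 25°C. Activity was read as substrate absorbance at 590 nm.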

Assay [3] deals with intracellular cGMP levels in HEK293 cells. As to the kind of experiment: Luciferase cGMP biosensor assay. The assay is classed as cell-based, human. Particulars: for relative potency/efficacy in increasing intracellular cGMP levels: comparison among tadalafil, celecoxib, 11 and 19; for intracellular cGMP levels (luminescence), concentration dependence: pretreated with sodium nitroprusside. The gist of the method:
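HEK293 cells stably expressing a GloSensor cGMP-40F construct (human PDE5A GAF-A fused to firefly luciferase) were G418-selected. Cells were seeded at 6×10⁴/well and attached overnight in DMEM + 10% FBS at 37°C, 5% CO2. They were preincubated at room temperature in CO2-independent medium with 10% FBS and 5 mmol/L luciferin. 50 μM sodium nitroprusside was added together with test compound, and luminescence was read every minute for 1 h.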

For assay [4], the target named is PDE1A (Homo sapiens, UniProt P54750). Put plainly: PDE isoform selectivity, IMAP FP assay. The assay is classed as biochemical. The gist of the method: (§2)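 Recombinant PDE enzymes were used at concentrations set empirically to give EC80 activity, in 10 mM Tris-HCl pH 7.4, 10 mM MgCl2, 0.1 mg/mL BSA. Test compound was preincubated with enzyme for 60 min at 30°C. TAMRA-cGMP (ex530/em590) or FAM-cAMP (ex485/em530), 50 nmol/L final, was then added for 30 min at 30°C. IMAP binding reagent followed for 10 min at 30°C, and fluorescence polarization was read.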

Assay [5] has as its target PDE2A (Homo sapiens, UniProt O00408). Put plainly: PDE isoform selectivity, IMAP FP assay. The assay is classed as biochemical.
The target in assay [6] is PDE3A (Homo sapiens, UniProt Q14432). As to the kind of experiment: PDE isoform selectivity, IMAP FP assay. The assay is classed as biochemical. A digest of the protocol:
as §2

Assay [7] concerns the target PDE3B (Homo sapiens, UniProt Q13370). As to the kind of experiment: PDE isoform selectivity, IMAP FP assay. The assay is classed as biochemical. The gist of the method: as §2
Assay [8] deals with PDE4B2 (Homo sapiens, UniProt Q07343). Put plainly: PDE isoform selectivity, IMAP FP assay. The assay is classed as biochemical. The conditions noted are these: read-out: % inhibition at 50 μM, PDE4B2 (cAMP). A digest of the protocol: as §2
In assay [9] the target is PDE6C (Homo sapiens, UniProt P51160). As to the kind of experiment: PDE isoform selectivity, IMAP FP assay. The assay is classed as biochemical. Particulars: read-out: % inhibition at 50 μM, PDE6C (cGMP). The gist of the method:
as §2

Assay [10] addresses PDE7A (Homo sapiens, UniProt Q13946). Put plainly: PDE isoform selectivity, IMAP FP assay. Particulars: read-out: % inhibition at 50 μM, PDE7A (cAMP). The assay is classed as biochemical. The gist of the method: as §2
For assay [11], the target named is PDE8A (Homo sapiens, UniProt O60658). As to the kind of experiment: PDE isoform selectivity, IMAP FP assay. The assay is classed as biochemical. The conditions noted are these: read-out: % inhibition at 50 μM, PDE8A (cAMP). A digest of the protocol:
as §2

In assay [12] the target is PDE9A (Homo sapiens, UniProt O76083). Put plainly: PDE isoform selectivity, IMAP FP assay. The conditions noted are these: read-out: % inhibition at 50 μM, PDE9A (cGMP). The assay is classed as biochemical. The gist of the method: as §2
Assay [13] has as its target PDE10A (Homo sapiens, UniProt Q9Y233). As to the kind of experiment: PDE isoform selectivity, IMAP FP assay. The assay is classed as biochemical. The gist of the method:
as §2

Assay [14] concerns the target PDE11A (Homo sapiens, UniProt Q9HCR9). Put plainly: PDE isoform selectivity, IMAP FP assay. The assay is classed as biochemical. The gist of the method: as §2
The test system of assay [15] is all other PDE isozymes, including PDE6 and PDE11. As to the kind of experiment: PDE isozyme selectivity panel. The conditions noted are these: concentrations up to 50 μM. The assay is classed as biochemical, human.
Assay [16] concerns the target T2, COX-1 (Ovis aries, UniProt P05979).
T2 sequence (P05979 25-600): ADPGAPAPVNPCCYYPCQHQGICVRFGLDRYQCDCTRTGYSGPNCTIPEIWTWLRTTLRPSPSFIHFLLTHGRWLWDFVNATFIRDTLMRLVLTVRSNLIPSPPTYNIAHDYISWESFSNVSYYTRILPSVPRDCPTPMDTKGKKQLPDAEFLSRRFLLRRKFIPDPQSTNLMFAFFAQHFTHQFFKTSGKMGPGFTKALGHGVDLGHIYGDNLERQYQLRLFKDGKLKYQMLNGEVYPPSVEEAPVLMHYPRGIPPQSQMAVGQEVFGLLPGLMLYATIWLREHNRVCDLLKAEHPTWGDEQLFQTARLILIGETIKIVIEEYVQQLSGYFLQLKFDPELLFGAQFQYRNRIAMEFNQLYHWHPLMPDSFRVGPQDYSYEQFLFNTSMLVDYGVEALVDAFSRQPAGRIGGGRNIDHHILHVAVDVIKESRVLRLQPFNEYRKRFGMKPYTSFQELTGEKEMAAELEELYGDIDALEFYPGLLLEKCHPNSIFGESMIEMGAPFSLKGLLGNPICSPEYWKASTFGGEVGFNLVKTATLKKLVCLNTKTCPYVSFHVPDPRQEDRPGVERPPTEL
As to the kind of experiment: COX-1 colorimetric assay. The assay is classed as biochemical, ovine. The conditions noted are these: screening concentration 100 μM. The gist of the method:
as §1

[17] abbreviates: read-out: PDE5 % inh at 50 (μM).

Entries after “also recorded” stand apart in the source; their conditions may differ. Read-outs that look alike come from different tables or passages of the source.

Sequence of PDE10A (Q9Y233 whole entry, canonical isoform): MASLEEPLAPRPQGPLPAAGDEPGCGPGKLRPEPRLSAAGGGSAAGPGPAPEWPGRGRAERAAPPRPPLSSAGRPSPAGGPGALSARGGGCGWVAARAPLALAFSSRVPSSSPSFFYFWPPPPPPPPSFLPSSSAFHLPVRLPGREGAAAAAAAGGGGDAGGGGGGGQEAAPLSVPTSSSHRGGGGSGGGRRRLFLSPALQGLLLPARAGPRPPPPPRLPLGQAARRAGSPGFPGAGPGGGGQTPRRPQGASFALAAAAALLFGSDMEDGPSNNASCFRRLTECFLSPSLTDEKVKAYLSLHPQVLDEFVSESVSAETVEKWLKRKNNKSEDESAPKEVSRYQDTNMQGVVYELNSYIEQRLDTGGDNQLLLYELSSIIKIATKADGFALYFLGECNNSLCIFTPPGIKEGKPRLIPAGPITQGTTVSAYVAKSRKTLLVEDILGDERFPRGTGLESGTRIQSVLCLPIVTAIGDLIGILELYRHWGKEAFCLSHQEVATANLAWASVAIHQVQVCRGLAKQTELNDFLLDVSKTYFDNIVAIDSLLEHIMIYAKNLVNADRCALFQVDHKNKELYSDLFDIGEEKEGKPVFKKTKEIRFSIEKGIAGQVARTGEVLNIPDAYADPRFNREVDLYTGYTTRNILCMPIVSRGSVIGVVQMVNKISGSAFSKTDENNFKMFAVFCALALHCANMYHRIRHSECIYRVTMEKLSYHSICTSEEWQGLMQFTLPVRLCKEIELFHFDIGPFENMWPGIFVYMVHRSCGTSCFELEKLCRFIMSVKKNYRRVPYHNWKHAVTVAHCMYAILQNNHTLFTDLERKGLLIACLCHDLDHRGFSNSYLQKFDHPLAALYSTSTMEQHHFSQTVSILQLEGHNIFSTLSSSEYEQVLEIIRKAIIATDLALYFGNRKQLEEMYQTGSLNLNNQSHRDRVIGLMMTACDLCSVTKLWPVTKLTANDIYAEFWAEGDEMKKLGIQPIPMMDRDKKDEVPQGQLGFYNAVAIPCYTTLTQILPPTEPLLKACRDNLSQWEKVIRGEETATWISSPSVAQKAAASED
Sequence of PDE2A (O00408 whole entry, canonical isoform): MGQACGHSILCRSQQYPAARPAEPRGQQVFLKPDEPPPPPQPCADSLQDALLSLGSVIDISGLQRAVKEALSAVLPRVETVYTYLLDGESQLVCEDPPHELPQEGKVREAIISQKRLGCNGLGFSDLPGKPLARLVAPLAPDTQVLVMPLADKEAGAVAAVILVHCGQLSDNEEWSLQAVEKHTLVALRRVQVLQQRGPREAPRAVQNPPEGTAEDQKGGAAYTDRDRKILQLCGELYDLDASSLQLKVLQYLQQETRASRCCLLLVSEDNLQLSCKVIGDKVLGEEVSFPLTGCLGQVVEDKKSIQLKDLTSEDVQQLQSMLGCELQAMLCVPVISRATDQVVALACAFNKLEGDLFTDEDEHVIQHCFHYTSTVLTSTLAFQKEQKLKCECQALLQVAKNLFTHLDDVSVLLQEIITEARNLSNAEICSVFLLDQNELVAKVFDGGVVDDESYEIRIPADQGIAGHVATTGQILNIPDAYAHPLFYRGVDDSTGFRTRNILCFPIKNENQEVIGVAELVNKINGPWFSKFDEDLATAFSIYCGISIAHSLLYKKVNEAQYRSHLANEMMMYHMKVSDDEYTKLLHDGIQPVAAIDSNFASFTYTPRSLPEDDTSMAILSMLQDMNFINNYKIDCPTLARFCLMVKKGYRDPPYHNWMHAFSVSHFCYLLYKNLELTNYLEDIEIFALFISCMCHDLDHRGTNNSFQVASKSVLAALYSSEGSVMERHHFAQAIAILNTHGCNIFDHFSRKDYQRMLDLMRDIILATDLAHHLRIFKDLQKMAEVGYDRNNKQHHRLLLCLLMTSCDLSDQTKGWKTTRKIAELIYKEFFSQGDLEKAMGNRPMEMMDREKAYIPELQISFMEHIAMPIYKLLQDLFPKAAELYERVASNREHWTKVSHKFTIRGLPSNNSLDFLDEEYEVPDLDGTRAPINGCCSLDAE
Sequence of PDE11A (Q9HCR9 whole entry, canonical isoform): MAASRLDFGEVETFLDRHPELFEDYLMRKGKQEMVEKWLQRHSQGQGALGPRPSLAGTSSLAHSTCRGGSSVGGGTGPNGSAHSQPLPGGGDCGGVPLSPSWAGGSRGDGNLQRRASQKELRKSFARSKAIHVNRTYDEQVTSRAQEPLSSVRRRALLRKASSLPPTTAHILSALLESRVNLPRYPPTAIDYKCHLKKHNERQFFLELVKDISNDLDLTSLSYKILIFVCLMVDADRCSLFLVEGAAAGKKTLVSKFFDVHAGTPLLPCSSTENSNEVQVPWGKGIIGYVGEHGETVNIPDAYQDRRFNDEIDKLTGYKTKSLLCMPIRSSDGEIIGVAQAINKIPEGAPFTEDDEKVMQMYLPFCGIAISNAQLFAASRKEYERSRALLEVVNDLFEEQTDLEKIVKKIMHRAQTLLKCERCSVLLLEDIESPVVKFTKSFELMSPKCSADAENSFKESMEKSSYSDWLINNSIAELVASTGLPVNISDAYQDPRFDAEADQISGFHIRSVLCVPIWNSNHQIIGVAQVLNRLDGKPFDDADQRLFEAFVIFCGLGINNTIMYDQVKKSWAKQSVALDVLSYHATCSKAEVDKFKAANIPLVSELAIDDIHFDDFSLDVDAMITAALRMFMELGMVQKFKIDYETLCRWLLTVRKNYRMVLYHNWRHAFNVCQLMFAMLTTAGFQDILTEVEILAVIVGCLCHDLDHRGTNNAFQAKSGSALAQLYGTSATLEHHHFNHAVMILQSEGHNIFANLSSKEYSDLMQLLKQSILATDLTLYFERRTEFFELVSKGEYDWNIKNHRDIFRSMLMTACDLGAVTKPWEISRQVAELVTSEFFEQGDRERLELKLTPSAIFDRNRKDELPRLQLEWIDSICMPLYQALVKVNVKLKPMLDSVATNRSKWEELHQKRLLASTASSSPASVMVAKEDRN
Sequence of PDE3B (Q13370 whole entry, canonical isoform): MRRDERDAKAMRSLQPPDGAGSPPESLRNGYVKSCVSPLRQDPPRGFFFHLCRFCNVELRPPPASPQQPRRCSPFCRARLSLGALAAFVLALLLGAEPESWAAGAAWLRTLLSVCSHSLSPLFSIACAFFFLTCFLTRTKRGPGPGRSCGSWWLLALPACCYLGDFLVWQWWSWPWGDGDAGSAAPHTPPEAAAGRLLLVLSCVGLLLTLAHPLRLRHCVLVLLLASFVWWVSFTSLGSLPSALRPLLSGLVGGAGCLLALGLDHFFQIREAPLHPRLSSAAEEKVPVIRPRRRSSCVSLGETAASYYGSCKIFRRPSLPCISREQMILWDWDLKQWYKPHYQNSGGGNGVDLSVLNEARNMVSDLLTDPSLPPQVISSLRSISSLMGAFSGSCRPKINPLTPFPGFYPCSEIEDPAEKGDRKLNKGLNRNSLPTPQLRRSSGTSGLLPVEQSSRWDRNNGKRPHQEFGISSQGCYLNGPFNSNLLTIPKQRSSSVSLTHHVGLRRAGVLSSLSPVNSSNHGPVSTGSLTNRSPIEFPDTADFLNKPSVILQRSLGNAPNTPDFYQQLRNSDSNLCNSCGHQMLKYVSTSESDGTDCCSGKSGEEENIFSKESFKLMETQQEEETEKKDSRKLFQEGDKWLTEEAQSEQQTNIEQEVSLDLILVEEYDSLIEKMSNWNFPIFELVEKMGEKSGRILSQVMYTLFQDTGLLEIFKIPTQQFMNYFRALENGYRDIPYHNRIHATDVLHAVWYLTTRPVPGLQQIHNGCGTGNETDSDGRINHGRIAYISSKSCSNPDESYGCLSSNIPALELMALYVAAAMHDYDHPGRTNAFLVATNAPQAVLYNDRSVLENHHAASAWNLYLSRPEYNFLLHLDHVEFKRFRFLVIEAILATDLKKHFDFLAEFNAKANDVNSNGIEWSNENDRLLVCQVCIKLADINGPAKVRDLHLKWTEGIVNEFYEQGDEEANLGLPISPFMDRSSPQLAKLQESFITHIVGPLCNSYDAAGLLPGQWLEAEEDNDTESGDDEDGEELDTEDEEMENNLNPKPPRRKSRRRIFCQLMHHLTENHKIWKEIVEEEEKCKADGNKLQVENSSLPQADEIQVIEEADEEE
Sequence of PDE1A (P54750 whole entry, canonical isoform): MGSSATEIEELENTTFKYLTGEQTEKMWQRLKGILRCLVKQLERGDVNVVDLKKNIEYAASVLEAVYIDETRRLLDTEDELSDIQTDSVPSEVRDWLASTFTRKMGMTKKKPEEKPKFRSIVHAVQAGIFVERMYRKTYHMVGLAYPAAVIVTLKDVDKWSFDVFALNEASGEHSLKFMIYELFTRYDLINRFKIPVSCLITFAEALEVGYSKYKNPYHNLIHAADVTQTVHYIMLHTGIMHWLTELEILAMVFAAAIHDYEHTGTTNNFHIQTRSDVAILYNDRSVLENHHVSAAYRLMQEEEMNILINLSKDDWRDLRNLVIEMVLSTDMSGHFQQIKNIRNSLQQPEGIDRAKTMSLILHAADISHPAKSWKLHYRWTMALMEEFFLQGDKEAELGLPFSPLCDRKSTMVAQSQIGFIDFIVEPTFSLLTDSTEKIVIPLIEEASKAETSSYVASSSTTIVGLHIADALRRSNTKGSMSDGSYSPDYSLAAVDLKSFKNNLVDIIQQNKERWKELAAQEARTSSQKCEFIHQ
Sequence of PDE7A (Q13946 whole entry, canonical isoform): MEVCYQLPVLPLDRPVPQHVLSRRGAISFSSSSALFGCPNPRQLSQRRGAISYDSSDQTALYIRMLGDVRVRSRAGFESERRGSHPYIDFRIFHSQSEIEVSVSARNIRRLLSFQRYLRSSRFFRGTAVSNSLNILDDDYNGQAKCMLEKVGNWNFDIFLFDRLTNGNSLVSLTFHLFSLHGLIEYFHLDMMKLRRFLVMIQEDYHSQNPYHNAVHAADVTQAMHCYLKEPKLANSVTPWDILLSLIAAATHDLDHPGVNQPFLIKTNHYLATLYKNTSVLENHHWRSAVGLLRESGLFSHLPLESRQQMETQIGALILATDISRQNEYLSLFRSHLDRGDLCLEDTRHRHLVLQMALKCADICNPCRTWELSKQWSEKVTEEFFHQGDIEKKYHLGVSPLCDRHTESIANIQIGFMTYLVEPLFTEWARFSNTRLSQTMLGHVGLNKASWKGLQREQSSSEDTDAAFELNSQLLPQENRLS

Turning to `CC(C)(C)C1=NN(c2ccc(S(N)(=O)=O)cc2)C(c2ccc(Cl)cc2)C1` (centres unmarked) [Compound 33, 4-(3-tert-Butyl-5-(4-chlorophenyl)-4,5-dihydro-1H-pyrazol-1-yl)benzenesulfonamide], the values for the IC50 in assay [1] and in assay [2] were 48.7 µM and 34 µM, respectively. In addition, the inhibition at 50 µM in assay [1] (setting [17]) was found to be 57.5%. In [1], the “fold reduction in PDE5 inhibitory potency compared to compound 7” value was “about 15 fold”.

In the case of `CCOc1ccc(C2CC(C(C)(C)C)=NN2c2ccc(C(=O)O)cc2)cc1` (centres unmarked) [Compound 19, 4-(3-(tert-Butyl)-5-(4-ethoxyphenyl)-4,5-dihydro-1H-pyrazol-1-yl)benzoic acid], the inhibition at 50 µM in assay [1] (setting [17]) was 95.3%. For the same molecule, in [3], the “relative potency/efficacy in increasing intracellular cGMP levels” value is recorded as “substantially higher efficacy” and the “intracellular cGMP levels (luminescence), concentration dependence” value is on record as “concentration-dependent increase”.

Consider `CC(C)(C)C1=NN(c2ccc(C(=O)O)cc2)C(c2ccc(Cl)cc2Cl)C1` (centres unmarked) [Compound 11, 4-(3-(tert-Butyl)-5-(2,4-dichlorophenyl)-4,5-dihydro-1H-pyrazol-1-yl) benzoic acid], for which the IC50 – broadly, the concentration needed to halve the response being measured – in [1] amounted to 2.7 µM. In addition, the inhibition at 50 µM in assay [1] (read-out: % inhibition at 50 μM, PDE5A (cGMP)) is 97%; in assay [1] (setting [17]) it was 97%; in [4] (read-out: % inhibition at 50 μM, PDE1A (cAMP)) it was 2.6%; in assay [4] (read-out: % inhibition at 50 μM, PDE1A (cGMP)) it was 22%; in assay [5] (read-out: % inhibition at 50 μM, PDE2A (cAMP)), 5.6%; in [5] (read-out: % inhibition at 50 μM, PDE2A (cGMP)) it was 19.9%. Also, the inhibition at 50 µM in assay [6] (read-out: % inhibition at 50 μM, PDE3A (cAMP)) was 12.4%; in [6] (read-out: % inhibition at 50 μM, PDE3A (cGMP)), 36.2%; in assay [7] (read-out: % inhibition at 50 μM, PDE3B (cAMP)), 6.7%; in assay [7] (read-out: % inhibition at 50 μM, PDE3B (cGMP)), 15.7%; in assay [8], 1.6%; in assay [9] it was 16.2%. Moreover, the inhibition at 50 µM in assay [10] is 9.1%; in assay [11] it was 4%; in assay [12], 10.7%; in assay [13] (read-out: % inhibition at 50 μM, PDE10A (cAMP)) it was 3.6%; in assay [13] (read-out: % inhibition at 50 μM, PDE10A (cGMP)) it was 4.5%; in assay [14] (read-out: % inhibition at 50 μM, PDE11A (cAMP)), 0.9%. Besides, the inhibition at 50 µM in assay [14] (read-out: % inhibition at 50 μM, PDE11A (cGMP)) turned out to be 5.9%. For the same molecule, in [3], the “relative potency/efficacy in increasing intracellular cGMP levels” value is reported as “substantially higher efficacy; also recorded: higher cellular potency”. The “intracellular cGMP levels (luminescence), concentration dependence” value in assay [3] is reported as “concentration-dependent increase”. Further, the “effect on activity of all other PDE isozymes” value in [15] is reported as “without significantly affecting the activity”.

For `Cc1ccc(C2CC(C(C)(C)C)=NN2c2ccc(C(=O)O)cc2)cc1` (centres unmarked) [Compound 22, 4-(3-tert-Butyl-5-p-tolyl-4,5-dihydro-1H-pyrazol-1-yl)benzoic acid], the “fold improvement in PDE5 inhibitory activity compared to celecoxib” value in assay [1] (ratio of IC50 vs celecoxib) is recorded as 4 fold. The inhibition at 50 µM in assay [1] (setting [17]) was 93%. Moreover, the “COX2 inhibition at 100 μM” value in assay [2] (screening concentration 100 μM) is given as “no COX inhibition”. Also, the “COX1 inhibition at 100 μM” value in assay [16] was “no COX inhibition”.

With `CC(C)(C)C1=NN(c2ccc(S(=O)(=O)O)cc2)C(c2ccc(F)cc2)C1` (centres unmarked) [Compound 31, 4-(3-tert-Butyl-5-(4-fluorophenyl)-4,5-dihydro-1H-pyrazol-1-yl) benzenesulfonic acid], the results for the IC50 in assay [1] and in assay [2] were 9.3 µM and 80 µM, respectively. In [1] (setting [17]), the inhibition at 50 µM was found to be 80%.

For the molecule `CC(C)(C)C1=NN(c2ccc(S(=O)(=O)O)cc2)C(c2ccc(Cl)cc2)C1` (centres unmarked) [Compound 32, 4-(3-tert-Butyl-5-(4-chlorophenyl)-4,5-dihydro-1H-pyrazol-1-yl)benzenesulfonic acid], the results for the IC50 in assay [1] and in assay [2] were 8.7 µM and 85 µM, respectively. Further, in [1] (setting [17]), the inhibition at 50 µM came out at 85%. Also, the “fold reduction in PDE5 inhibitory potency compared to compound 7” value in assay [1] was “about 2 fold”.
